Assay [1] has as its target T1, Isopenicillin N synthase (Penicillium chrysogenum) (UniProt P08703).
T1 sequence (whole entry): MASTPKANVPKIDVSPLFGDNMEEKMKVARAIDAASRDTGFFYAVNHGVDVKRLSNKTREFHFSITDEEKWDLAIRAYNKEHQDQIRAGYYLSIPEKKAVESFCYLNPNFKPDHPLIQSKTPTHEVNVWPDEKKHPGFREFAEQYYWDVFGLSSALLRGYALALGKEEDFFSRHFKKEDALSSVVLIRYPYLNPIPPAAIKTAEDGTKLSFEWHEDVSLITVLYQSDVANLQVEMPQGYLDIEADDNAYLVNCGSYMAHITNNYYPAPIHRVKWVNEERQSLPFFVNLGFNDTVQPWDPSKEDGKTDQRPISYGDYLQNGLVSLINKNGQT
In words: Anti-micrococcus luteus activity was tested for inhibition of isopenicillin N synthetase. To be noted: Penicillium chrysogenum (Penicillium notatum). In short, it runs like this: (§1)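 Peptide added at a known amount to a standard IPNS reaction mixture with ACV as substrate before starting the reaction with enzyme. Applied to peptides not converted to an anti-M. luteus product. Percent inhibition derived from the ratio of reaction rates with and without the peptide.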

The target in assay [2] is T2, Regulatory protein BlaR1 (Bacillus licheniformis) (UniProt P12287).
T2 sequence (whole entry): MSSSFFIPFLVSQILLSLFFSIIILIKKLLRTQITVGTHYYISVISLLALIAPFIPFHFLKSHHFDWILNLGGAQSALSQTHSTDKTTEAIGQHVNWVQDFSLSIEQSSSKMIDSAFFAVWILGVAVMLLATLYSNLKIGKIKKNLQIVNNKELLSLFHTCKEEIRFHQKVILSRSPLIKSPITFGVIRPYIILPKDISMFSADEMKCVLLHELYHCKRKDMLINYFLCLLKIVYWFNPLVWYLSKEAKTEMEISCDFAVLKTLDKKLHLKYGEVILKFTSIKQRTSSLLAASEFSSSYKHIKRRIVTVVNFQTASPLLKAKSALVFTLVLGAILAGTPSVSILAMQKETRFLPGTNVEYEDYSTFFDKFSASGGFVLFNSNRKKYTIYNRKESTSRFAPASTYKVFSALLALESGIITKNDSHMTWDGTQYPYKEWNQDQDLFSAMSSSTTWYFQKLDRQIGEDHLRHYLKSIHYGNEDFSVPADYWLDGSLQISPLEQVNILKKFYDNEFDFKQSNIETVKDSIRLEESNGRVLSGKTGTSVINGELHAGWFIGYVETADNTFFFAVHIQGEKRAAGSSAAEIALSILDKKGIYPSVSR
In words: Beta-lactamase induction in Bacillus licheniformis. In short, it runs like this:
(§2)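 Ethanol-stopped IPNS reactions (peptide 0.3 mM, 25 °C) were mixed 1:1 with log-phase B. licheniformis ATCC 14580 diluted to 30 Klett units and incubated for 2 h at 30 °C. Tylosin was added, then after 15 min nitrocefin, with A492 read over 30 min. β-Lactam was quantified by β-lactamase synthesis relative to penicillin G.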

Assay [3] has as its system Micrococcus luteus. The experiment in a line: In vitro antibiotic activity against Micrococcus luteus(ATCC 9341 stain). Format: functional, organism-based. Summed up:
(§3)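 Peptides at 0.3 mM incubated with purified IPNS in Tris-HCl pH 8.0 containing KCl, MgSO4, FeSO4, ascorbate and DTT, at 25 °C for 2–20 min in quadruplicate, then stopped with ethanol. Samples with and without penicillinase went into wells on M. luteus ATCC 9341 lawns, incubated overnight at 37 °C, and inhibition zones were read. Peptides giving no product were retested for 1 h at 3 mM.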

Assay [4] deals with T1, Isopenicillin N synthase (Penicillium chrysogenum). The experiment in a line: Anti Micrococcus luteus activity was tested for inhibition of Isopenicillin N synthetase (isopenicillin N synthase); yes. In short, it runs like this: as §1
The nature of assay [5]: Antibiotic activity against Micrococcus luteus (ATCC 9341 strain). Format: functional. Summed up:
as §3

Assay [6] relates to Micrococcus luteus. In words: The compound was tested for the antibiotic activity against Micrococcus luteus(ATCC 9341 stain); no. In kind it is functional, organism-based. Summed up: as §3
Assay [7] deals with T2, Regulatory protein BlaR1 (Bacillus licheniformis). In words: The compound was tested for Beta-lactamase induction in B. licheniformis; +. In short, it runs like this:
as §2

In assay [8] the target is T1, Isopenicillin N synthase (Penicillium chrysogenum). In words: Anti Micrococcus luteus activity was tested for inhibition of IPNS (isopenicillin N synthase); no. Summed up:
as §1

For `CC(C)[C@@H](NC(=O)[C@H](CSSC[C@H](NC(=O)CCCCCN)C(=O)N[C@@H](C(=O)O)C(C)C)NC(=O)CCCCCN)C(=O)O`, the Activity entry in assay [1] was “No activity”. Moreover, in assay [2], the Beta-lactamase induction result was “+”. For the same compound, in assay [3], the Antibiotic activity entry is “Yes”.

For `CC(C)[C@@H](NC(=O)[C@@H](N)CSSC[C@H](N)C(=O)N[C@@H](C(=O)O)C(C)C)C(=O)O`, the Activity result in assay [4] is “Yes”. The Antibiotic activity result in assay [5] is “No activity”.

Regarding `N[C@@H](CCCC(=O)NC(CSSCC(NC(=O)CCC[C@H](N)C(=O)O)C(=O)N[C@H](Cc1c[nH]c2ccccc12)C(=O)O)C(=O)N[C@H](Cc1c[nH]c2ccccc12)C(=O)O)C(=O)O` (stereo partly specified), in assay [4], the Activity entry is “Yes”. Moreover, the Antibiotic activity result in assay [5] was “No activity”.

Regarding `CC(C)[C@@H](NC(=O)[C@H](CSSC[C@H](NC(=O)C(N)c1cccc(C(=O)O)c1)C(=O)N[C@@H](C(=O)O)C(C)C)NC(=O)C(N)c1cccc(C(=O)O)c1)C(=O)O` (stereo partly specified), the Activity entry in assay [1] is “No activity”. For the same compound, in assay [5], the Antibiotic activity result was “No activity”. For the same compound, the Beta-lactamase induction result in assay [2] is “+”.

Turning to `N[C@@H](CCCC(=O)NC(CSSCC(NC(=O)CCC[C@H](N)C(=O)O)C(=O)N[C@H](CCl)C(=O)O)C(=O)N[C@H](CCl)C(=O)O)C(=O)O` (stereo partly specified), in assay [4], the Activity entry is “Yes”. Also, the Antibiotic activity result in assay [5] is “No activity”.

In the case of `CC(C)[C@@H](NC(=O)[C@H](CSSC[C@H](NC(=O)c1cccc(C(N)C(=O)O)c1)C(=O)N[C@@H](C(=O)O)C(C)C)NC(=O)c1cccc(C(N)C(=O)O)c1)C(=O)O` (stereo partly specified), the Activity result in assay [1] is “No activity”. Besides, the Beta-lactamase induction result in assay [2] is “+”. Also, the Antibiotic activity entry in assay [3] is “Yes”.

In the case of `CC(C)[C@@H](NC(=O)[C@H](C)NC(=O)CCC[C@H](N)C(=O)O)C(=O)O`, in assay [1], the Activity result was “No activity”. The Antibiotic activity entry in assay [5] was “No activity”. The Beta-lactamase induction entry in assay [2] was “+”.

With `CC(C)[C@@H](NC(=O)[C@H](CSSC[C@H](NC(=O)CCCCCCN)C(=O)N[C@@H](C(=O)O)C(C)C)NC(=O)CCCCCCN)C(=O)O`, in assay [1], the Activity entry is “No activity”. The Beta-lactamase induction entry in assay [2] is “+”. Also, in assay [3], the Antibiotic activity result was “Yes”.

For `CC(C)[C@@H](NC(=O)[C@H](CS)NC(=O)CCC[C@H](N)C(=O)O)C(=O)O`, the Activity result in assay [1] was “No activity”. Besides, in assay [2], the Beta-lactamase induction entry was “+”.

For `N[C@@H](CCCC(=O)N[C@@H](CSSC[C@H](NC(=O)CCC[C@H](N)C(=O)O)C(=O)N[C@H](C(=O)O)C(C(F)(F)F)C(F)(F)F)C(=O)N[C@H](C(=O)O)C(C(F)(F)F)C(F)(F)F)C(=O)O`, the Activity result in assay [4] is “Yes”. In assay [5], the Antibiotic activity entry is “No activity”.

As to `CC(C)[C@@H](NC(=O)[C@H](CS)NC(=O)Cc1ccc(O)cc1)C(=O)O`, the Activity result in assay [1] is “No activity”. For the same compound, the Antibiotic activity result in assay [5] is “No activity”. Besides, in assay [2], the Beta-lactamase induction entry was “+”.

In the case of `CC(C)[C@@H](NC(=O)[C@H](CSSC[C@H](NC(=O)CCC[C@H](N)C(=O)O)C(=O)N[C@@H](C(=O)O)C(C)C)NC(=O)CCC[C@H](N)C(=O)O)C(=O)O`, in assay [1], the Activity entry is “No activity”. For the same compound, the Beta-lactamase induction entry in assay [2] was “+”. The Antibiotic activity entry in assay [3] is “Yes”.

As to `CC(O)[C@@H](NC(=O)C(CSSCC(NC(=O)CCC[C@H](N)C(=O)O)C(=O)N[C@@H](C(=O)O)C(C)O)NC(=O)CCC[C@H](N)C(=O)O)C(=O)O` (stereo partly specified), the Activity result in assay [1] was “No activity”. The Antibiotic activity entry in assay [6] was “No activity”.

Regarding `N[C@@H](CCCC(=O)NC(CSSCC(NC(=O)CCC[C@H](N)C(=O)O)C(=O)N[C@H](Cc1ccc(O)cc1)C(=O)O)C(=O)N[C@H](Cc1ccc(O)cc1)C(=O)O)C(=O)O` (stereo partly specified), the Activity result in assay [4] is “Yes”. In addition, the Antibiotic activity result in assay [6] is “No activity”.

Take `CC(C)[C@@H](NC(=O)[C@H](CSSC[C@H](NC(=O)CCCCN)C(=O)N[C@@H](C(=O)O)C(C)C)NC(=O)CCCCN)C(=O)O`: the Beta-lactamase induction result in assay [7] was “+”. In assay [8], the Activity result was “No activity”. Further, in assay [3], the Antibiotic activity entry is “Yes”.

On to `CC(C)[C@@H](NC(=O)[C@H](CSSC[C@H](NC(=O)OCc1ccccc1)C(=O)N[C@@H](C(=O)O)C(C)C)NC(=O)OCc1ccccc1)C(=O)O`, for which the Activity result in assay [1] was “No activity”. Further, in assay [5], the Antibiotic activity result was “No activity”. Besides, the Beta-lactamase induction result in assay [2] is “+”.

Turning to `CC(C)[C@@H](NC(=O)[C@H](CS)NC(=O)CCC[C@@H](N)C(=O)O)C(=O)O`, in assay [1], the Activity entry is “No activity”. Also, the Beta-lactamase induction result in assay [2] is “+”. For the same compound, the Antibiotic activity result in assay [3] was “Yes”.

As for `CC(C)[C@@H](NC(=O)[C@H](CSSC[C@H](NC(=O)Cc1cccc(N)c1)C(=O)N[C@@H](C(=O)O)C(C)C)NC(=O)Cc1cccc(N)c1)C(=O)O`, the Activity result in assay [1] was “No activity”. Moreover, in assay [2], the Beta-lactamase induction entry is “+”. Also, the Antibiotic activity result in assay [3] was “Yes”.

Regarding `N[C@@H](CCCC(=O)N[C@@H](CSSC[C@H](NC(=O)CCC[C@H](N)C(=O)O)C(=O)NC(C(=O)O)C(C(F)(F)F)C(F)(F)F)C(=O)NC(C(=O)O)C(C(F)(F)F)C(F)(F)F)C(=O)O` (stereo in doubt; 62), in assay [4], the Activity entry was “Yes”. The Antibiotic activity result in assay [5] was “No activity”.

Turning to `N[C@@H](CCCC(=O)N[C@@H](CSSC[C@H](NC(=O)CCC[C@H](N)C(=O)O)C(=O)NC(C(=O)O)C(C(F)(F)F)C(F)(F)F)C(=O)NC(C(=O)O)C(C(F)(F)F)C(F)(F)F)C(=O)O` (stereo in doubt; 63), in assay [4], the Activity entry was “Yes”. In addition, the Antibiotic activity entry in assay [5] is “No activity”.

On to `N[C@@H](CCCC(=O)N[C@@H](CS)C(=O)NCC(=O)O)C(=O)O`, for which, in assay [4], the Activity result is “Yes”. Moreover, the Antibiotic activity entry in assay [5] is “No activity”.

Turning to `CC(C)[C@@H](NC(=O)[C@H](CSSC[C@H](NC(=O)[C@@H]1CCCN1)C(=O)N[C@@H](C(=O)O)C(C)C)NC(=O)[C@@H]1CCCN1)C(=O)O`, the Activity result in assay [8] is “No activity”. The Antibiotic activity result in assay [5] was “No activity”.

With `CC(C)[C@@H](NC(=O)[C@H](CO)NC(=O)CCC[C@H](N)C(=O)O)C(=O)O`, the Activity result in assay [1] is “No activity”. For the same compound, the Antibiotic activity result in assay [5] is “No activity”. In assay [2], the Beta-lactamase induction entry is “+”.

With `CC(C)[C@@H](NC(=O)[C@@H](CS)NC(=O)CCC[C@H](N)C(=O)O)C(=O)O`, in assay [1], the Activity entry is “No activity”. The Antibiotic activity result in assay [5] was “No activity”. The Beta-lactamase induction result in assay [2] was “+”.

The values are drawn from ChEMBL document CHEMBL1126293, “Substrate specificity of isopenicillin N synthase” (J Med Chem, 1992).
